Experimental data taken from ChEMBL document CHEMBL1129335, “Synthesis and structure-activity relationships of 2-substituted D-tryptophan-containing peptidic endothelin receptor antagonists: importance of the C-2 substituent of the D-tryptophan residue for endothelin A and B receptor subtype selectivity” (J Med Chem, 1996).

Columns and labels:
Endothelin-1 receptor [1] = target: T1, Endothelin-1 receptor (Sus scrofa, UniProt Q29010); experiment: Binding affinity towards endothelin A receptor in porcine aortic smooth muscle membranes.
T1 sequence (Q29010 whole entry): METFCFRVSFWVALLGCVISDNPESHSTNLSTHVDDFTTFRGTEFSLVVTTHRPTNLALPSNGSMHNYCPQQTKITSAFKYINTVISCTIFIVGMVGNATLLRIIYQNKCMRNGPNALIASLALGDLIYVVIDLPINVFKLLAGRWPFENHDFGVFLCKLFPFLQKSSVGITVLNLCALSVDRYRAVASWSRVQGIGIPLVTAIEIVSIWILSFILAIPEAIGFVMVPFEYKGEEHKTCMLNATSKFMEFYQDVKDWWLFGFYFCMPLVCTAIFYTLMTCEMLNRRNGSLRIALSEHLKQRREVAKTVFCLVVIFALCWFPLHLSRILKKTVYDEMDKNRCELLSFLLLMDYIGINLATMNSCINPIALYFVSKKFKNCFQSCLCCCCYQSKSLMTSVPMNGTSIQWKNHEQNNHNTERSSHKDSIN
Method in brief: (§1)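 Competitive binding in porcine membranes: aortic smooth muscle for ETA and cerebellum for ETB, run by a previously reported method. Variation was generally within 10%.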

Endothelin-1 receptor [2] = target: T2, Endothelin-1 receptor (Homo sapiens, UniProt P25101); experiment: Binding affinity towards Endothelin A receptor in human neuroblastoma-derived cell line SK-N-MC membranes; type: cell-based
T2 sequence (P25101 whole entry): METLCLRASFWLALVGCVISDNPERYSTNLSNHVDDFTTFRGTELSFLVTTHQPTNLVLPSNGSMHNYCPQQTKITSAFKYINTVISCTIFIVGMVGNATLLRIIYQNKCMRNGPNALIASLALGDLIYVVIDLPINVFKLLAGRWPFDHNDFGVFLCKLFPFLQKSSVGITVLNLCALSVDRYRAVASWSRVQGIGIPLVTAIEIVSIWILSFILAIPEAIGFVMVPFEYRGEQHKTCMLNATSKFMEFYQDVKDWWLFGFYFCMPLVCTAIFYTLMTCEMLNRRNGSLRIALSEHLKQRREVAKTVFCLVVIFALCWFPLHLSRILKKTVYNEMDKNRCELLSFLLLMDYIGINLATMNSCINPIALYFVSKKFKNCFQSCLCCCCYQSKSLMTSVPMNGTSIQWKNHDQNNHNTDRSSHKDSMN
Method in brief: (§2)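 Membrane binding assay on human receptors. ETA came from the neuroblastoma-derived line SK-N-MC and ETB from Girardi heart cells. Inhibition was expressed as IC50.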

[3] = target: T3, Endothelin receptor type B (Sus scrofa, UniProt P35463); experiment: Binding affinity towards endothelin B receptor in porcine cerebellum membranes; type: cell membranes, Membrane; method in brief: as §1
T3 sequence (P35463 whole entry): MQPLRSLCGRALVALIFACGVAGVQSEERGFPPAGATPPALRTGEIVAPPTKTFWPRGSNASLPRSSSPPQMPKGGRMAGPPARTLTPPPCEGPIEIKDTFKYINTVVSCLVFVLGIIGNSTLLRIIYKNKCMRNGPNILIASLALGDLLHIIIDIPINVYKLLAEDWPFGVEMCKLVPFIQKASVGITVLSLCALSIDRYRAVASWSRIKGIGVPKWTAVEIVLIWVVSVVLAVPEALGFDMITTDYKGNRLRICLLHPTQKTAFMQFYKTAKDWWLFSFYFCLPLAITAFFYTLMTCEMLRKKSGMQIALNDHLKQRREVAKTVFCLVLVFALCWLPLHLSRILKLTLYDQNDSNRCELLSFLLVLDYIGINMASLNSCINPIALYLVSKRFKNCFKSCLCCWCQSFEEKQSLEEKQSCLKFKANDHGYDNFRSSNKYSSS

[4] = target: T4, Endothelin receptor type B (Homo sapiens, UniProt P24530); experiment: Binding affinity rowards Endothelin B receptor in human girardi heart cell membranes; method in brief: as §2
T4 sequence (P24530 whole entry): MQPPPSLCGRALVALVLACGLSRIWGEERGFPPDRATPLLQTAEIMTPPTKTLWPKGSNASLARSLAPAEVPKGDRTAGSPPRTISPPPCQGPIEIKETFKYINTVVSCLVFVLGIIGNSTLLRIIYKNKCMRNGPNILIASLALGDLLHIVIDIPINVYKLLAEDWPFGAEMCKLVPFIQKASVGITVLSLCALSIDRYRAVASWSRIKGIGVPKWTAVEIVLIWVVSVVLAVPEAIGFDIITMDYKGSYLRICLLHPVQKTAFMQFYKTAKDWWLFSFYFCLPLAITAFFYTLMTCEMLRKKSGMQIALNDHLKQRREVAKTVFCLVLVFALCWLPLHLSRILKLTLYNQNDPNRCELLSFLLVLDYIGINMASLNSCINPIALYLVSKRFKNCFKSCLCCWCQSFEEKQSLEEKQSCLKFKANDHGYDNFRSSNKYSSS

[5] = Inhibitory activity against ET 1 induced calcium increase in human Girardi heart cells; type: functional, cell-based
Method in brief: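 Intracellular Ca2+ rise in intact human Girardi heart cells was induced by ET-1, run by a reported method. Inhibition was expressed as IC50. Compounds were also applied alone at 100 µM to check for any rise in [Ca2+]i.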

[6] = target: T4, Endothelin receptor type B; experiment: Binding affinity towards Endothelin B receptor in human girardi heart cell membranes; method in brief: as §2
[7] = Antagonistic activity against Endothelin B receptor by BQ-3020 induced constriction in isolated rabbit pulmonary arteries; type: functional; conditions: Oryctolagus cuniculus; read-out: pA2 (converted)
Method in brief: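 Isolated rabbit pulmonary arteries were contracted with the ETB-selective agonist BQ-3020, following a previously reported protocol. Antagonist potency was given as pA2.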

[8] = Ability to antagonize ET-1 mediated constriction in rabbit pulmonary arteries; type: functional, Oryctolagus cuniculus
[9] = Ability to antagonize ET-A mediated vasoconstrictor activity in isolated porcine coronary arteries; type: functional; conditions: read-out: pA2 (converted)
Method in brief: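 Isolated porcine coronary artery rings were contracted with ET-1, an ETA-mediated response, following a reported method. Antagonism was quantified as a pA2 value.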

| SMILES | IC50 (Endothelin-1 receptor [1]) [nM] | IC50 (Endothelin-1 receptor [2]) [nM] | IC50 [3] [nM] | IC50 [4] [nM] | IC50 [5] [nM] | IC50 [6] [nM] | Kb [7] [nM] | pA2 [8] | Kb [9] [nM] |
| --- | --- | --- | --- | --- | --- | --- | --- | --- | --- |
| CCSCC(NC(=O)[C@@H](Cc1c(Br)[nH]c2ccccc12)NC(=O)C(CC(C)C)NC(=O)N1[C@H](C)CCC[C@@H]1C)C(=O)O (stereo not given in full) | 1.9 | 6.4 | 1.8 | 3.6 |  |  |  |  |  |
| CCCCC(NC(=O)[C@@H](Cc1c(C#N)[nH]c2ccccc12)NC(=O)C(NC(=O)N1[C@H](C)CCC[C@@H]1C)C(C)C)C(=O)O (stereo not given in full) |  | 2400 | 2.3 |  | 4 | 5 | 3.16 |  |  |
| CCCCC(NC(=O)[C@@H](Cc1c(Br)[nH]c2ccccc12)NC(=O)C(NC(=O)N1[C@H](C)CCC[C@@H]1C)C1CC1)C(=O)O (stereo not given in full) | 3.8 | 13 | 0.81 |  |  | 1.1 |  | 6.4 | 12.6 |
